Experimental findings from the array DNA melting data of Ke et al. (doi:10.1101/2024.01.08.574731) are described below.

The nature of series [1]: folding enthalpy; higher = less favourable; fluorescence melt of hairpins on a sequencing array, two-state fit. To be noted: sodium 0.088 M. The method in brief:
(§1)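 Library hairpins on a sequenced MiSeq flow cell carried annealed Cy3 and quencher oligos, and their Cy3 fluorescence was imaged in 50 mM Na-HEPES pH 8.0 with 25 mM NaCl, in 2.5 °C steps up to 60 °C. Signals were normalised to Cy3 before quenching and to control constructs. Melting temperature and folding enthalpy were obtained from bootstrapped two-state fits, combined by inverse-variance weighting across four replicates, and the fitted temperatures were then raised by 9.35 °C to match UV melts.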

Series [2] in a line: melting temperature; fluorescence melt of hairpins on a sequencing array, two-state fit, raised by 9.35 °C to match UV melts. The conditions noted are these: sodium 0.088 M. The method in brief: as §1

Turning to GAAAGCGAAAGCTACTTC ((((((....)))..))), the folding enthalpy in series [1] was -14.6 kcal/mol. Also, the Tm in series [2] was found to be 35.9 °C.
Take GAAAGCGAAAGCTCATTC ((((((....)))..))): in series [1], the folding enthalpy was -8.68 kcal/mol. Further, the Tm in series [2] turned out to be 23.9 °C.
The matching figures for GAAAGCGAAAGCTGTTC ((((((....))).))): -10.8 kcal/mol and 34.1 °C.
The matching figures for GAAAGCGAAAGCTTTC ((((((....)))))): -34.9 kcal/mol and 64.7 °C.
With GAAAGCGGAAACACTTTC (((((.(....).))))), the folding enthalpy in series [1] was -29.8 kcal/mol. For the same sequence, the Tm in series [2] worked out at 36.2 °C.
As for GAAAGGCGAAAGCCCTTC (((.(((....))).))), the folding enthalpy in series [1] was -13 kcal/mol. Besides, in series [2], the Tm came out at 38.8 °C.
The matching figures for GAAAGGGGAAACCCCTTC (((.(((....))).))): -14.8 kcal/mol and 39.9 °C.
The matching figures for GAAAGGGGAAACCCTTCC (.(((((....))))).): -19.7 kcal/mol and 32.1 °C.
For the sequence GAAAGTGGAAACACTCTC ((.((((....)))).)), in series [1], the folding enthalpy was -19.4 kcal/mol. The Tm in series [2] turned out to be 26.6 °C.
Taken in the same sequence, the figures for GAAATAGGAAACTATTTC (((((((....))))))) were -44.1 kcal/mol and 46.4 °C.
The matching figures for GAAATCGAAAGATTTC ((((((....)))))): -32.5 kcal/mol and 55.9 °C.
GAAATCGGAAACGATTCC (.(((((....))))).): the folding enthalpy in series [1] was -16.6 kcal/mol. In addition, the Tm in series [2] turned out to be 37.1 °C.
The matching figures for GAAATGCGAAAGCAATTC (((.(((....))).))): -20 kcal/mol and 45.3 °C.
For GAAATTGAAAAATTTC ((((((....)))))), the folding enthalpy in series [1] was -23.6 kcal/mol. The Tm in series [2] was 40.3 °C.
Regarding GAAATTGGAAACAATTCC (.(((((....))))).), the folding enthalpy in series [1] was -22.9 kcal/mol. For the same sequence, in series [2], the Tm is 30.5 °C.
Turning to GAACAAGGAAACTTGTTC (((((((....))))))), in series [1], the folding enthalpy is -44.9 kcal/mol. In addition, the Tm in series [2] amounted to 53 °C.
Turning to GAACACGAAAGTGATTTC ((((((....)))..))), in series [1], the folding enthalpy is -12.3 kcal/mol. Besides, the Tm in series [2] turned out to be 26.9 °C.
Taken in the same sequence, the figures for GAACACGAAAGTGCTTTC ((((((....)))..))) were -13 kcal/mol and 27.8 °C.
Regarding GAACACGAAAGTGGTTC ((((((....))).))), the folding enthalpy in series [1] was -18.6 kcal/mol. The Tm in series [2] was determined as 47.1 °C.
The matching figures for GAACAGCCGAAAGGCTTC (((..(((....)))))): -5.48 kcal/mol and 24.5 °C.
As to GAACAGGGAAACCTGTCC (.(((((....))))).), the folding enthalpy in series [1] is -16.1 kcal/mol. Moreover, the Tm in series [2] was 35.1 °C.
With GAACAGGGAAACTTGTTC (((((.(....).))))), the folding enthalpy in series [1] was -27.2 kcal/mol. The Tm in series [2] turned out to be 37.1 °C.
For GAACCACGAAAGTGTTTC (((.(((....))).))), the folding enthalpy in series [1] is -27.6 kcal/mol. For the same sequence, the Tm in series [2] came out at 37.2 °C.
In the case of GAACCAGGAAACTGATTC (((.(((....))).))), the folding enthalpy in series [1] was -20.5 kcal/mol. Moreover, the Tm in series [2] was 32.3 °C.
Turning to GAACCAGGAAACTGGTCC (.(((((....))))).), the folding enthalpy in series [1] is -12.6 kcal/mol. The Tm in series [2] was 39.5 °C.
Taken in the same sequence, the figures for GAACCCCGAAAGGGTTTC (((.(((....))).))) were -16.2 kcal/mol and 47.8 °C.
The matching figures for GAACCCGAAAGGGAATTC ((((((....)))..))): -12.1 kcal/mol and 31.4 °C.
Taken in the same sequence, the figures for GAACCCGAAAGGGCCTTC ((((((....)))..))) were -14.2 kcal/mol and 34.6 °C.
Take GAACCCGAAAGGGGGTTC ((((((....)))..))): in series [1], the folding enthalpy is -25.3 kcal/mol. In series [2], the Tm was determined as 56 °C.
With GAACCCGAAAGGGGTTC ((((((....))).))), the folding enthalpy in series [1] was -26 kcal/mol. In series [2], the Tm was 61.1 °C.
Taken in the same sequence, the figures for GAACCCGAAAGGGTATTC ((((((....)))..))) were -9.47 kcal/mol and 33.2 °C.
For GAACCCGGAAACGGGTCC (.(((((....))))).), the folding enthalpy in series [1] is -11.2 kcal/mol. In addition, the Tm in series [2] came out at 45.4 °C.
The matching figures for GAACCGGGAAACCGATTC (((.(((....))).))): -26.4 kcal/mol and 39.2 °C.
Consider GAACCGGGAAACCGGCTC ((.((((....)))).)), for which, in series [1], the folding enthalpy was -15.7 kcal/mol. In series [2], the Tm worked out at 46 °C.
On to GAACCGGGAAACCGGTCC (.(((((....))))).), for which the folding enthalpy in series [1] was -11.6 kcal/mol. In series [2], the Tm came out at 41.2 °C.
As to GAACCTGGAAACGGGTTC (((((.(....).))))), the folding enthalpy in series [1] was -39.3 kcal/mol. Moreover, the Tm in series [2] worked out at 50.7 °C.
